Experimental data reported in ChEMBL document CHEMBL4002598, “Fusaric acid and analogues as Gram-negative bacterial quorum sensing inhibitors” (Eur J Med Chem, 2017).
Converted amounts (≈) assume the structure as drawn. The source made the active and inactive calls. The calls are words filed in the database; no cut-off is given here.

Assays:
Saccharomyces cerevisiae = assay: Inhibition of yeast Pma1 at 100 uM preincubated for 30 mins by spectrophotometric method
In short: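 Pma1 purified from Saccharomyces cerevisiae plasma membrane, 0.5 µg per reaction. Enzyme preincubated 30 min at room temperature with 100 µM compound. Reaction buffer: 5 mM ATP, 10 mM MgSO4, 50 mM KNO3, 5 mM NaN3, 3.5 mM molybdate, 20 mM MES-KOH pH 5.9. Run 30 min, then stopped with acidic molybdate/ascorbate/SDS. Released phosphate read at 860 nm after arsenite-citrate treatment (Baginski method).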

Pseudomonas aeruginosa [1] = assay: Inhibition of LasR-dependent quorum sensing activity in Pseudomonas aeruginosa harboring reporter plasmid lasB-GFP assessed as reduction in GFP expression up to 100 ug/ml measured every 15 mins for 14 hrs by fluorescence assay
In short: (§1)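 P. aeruginosa lasB-gfp and rhlA-gfp reporters, grown 16 h at 37 °C with shaking, then diluted to OD450 0.1 in BT minimal medium (10% A10, 0.5% glucose, 0.5% Casamino Acids). No added signal molecule. Fluorescence at 485/535 nm and growth monitored every 15 min for 14 h at 34 °C. Concentrations up to 100 µg/ml.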

[2] = molecular target: T1, HTH-type quorum-sensing regulator RhlR (Pseudomonas aeruginosa (strain ATCC 15692 / PAO1 / 1C / PRS 101 / LMG12228)) (UniProt P54292); assay: Inhibition of RhlR-dependent quorum sensing activity in Pseudomonas aeruginosa harboring reporter plasmid rhlA-gfp assessed as reduction in GFP expression up to 100 ug/ml measured every 15 mins for 14 hrs by fluorescence assay; in short: as §1
T1 sequence (whole entry): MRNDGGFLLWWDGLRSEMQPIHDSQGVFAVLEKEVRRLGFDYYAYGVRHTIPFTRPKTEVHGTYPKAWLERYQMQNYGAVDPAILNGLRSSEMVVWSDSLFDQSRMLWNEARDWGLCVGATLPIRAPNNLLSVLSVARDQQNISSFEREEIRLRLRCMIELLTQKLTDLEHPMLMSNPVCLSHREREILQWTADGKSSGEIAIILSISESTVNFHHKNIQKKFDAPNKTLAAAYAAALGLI

Escherichia coli [3] = assay: Growth inhibition of Escherichia coli at 0.39 to 100 ug/ml
In short: (§2)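 luxI-gfp E. coli reporter grown 16 h at 37 °C, shaking 180 rpm, then diluted to OD450 0.1 in BT minimal medium with 10% A10, 0.5% glucose and 0.5% Casamino Acids. 3-oxo-C6-HSL added at 10 nM final. Compounds run in triplicate as 2-fold dilutions from 100 μg/ml. GFP (ex 485/em 535) and OD450 read every 15 min for 14 h at 34 °C. IC50 taken from GFP curves.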

Escherichia coli [4] = assay: Inhibition of LuxR-dependent quorum sensing activity in Escherichia coli harboring reporter plasmid LuxI-GFP assessed as reduction in 3-oxo-C6-HSL-induced GFP expression up to 100 ug/ml measured every 15 mins for 14 hrs by fluorescence assay; in short: as §2
[5] = Inhibition of LuxR-dependent quorum sensing activity in Escherichia coli harboring reporter plasmid LuxI-GFP assessed as reduction in 3-oxo-C6-HSL-induced GFP expression measured every 15 mins for 14 hrs by fluorescence assay; in short: as §2
Escherichia coli [6] = assay: Inhibition of LuxR-dependent quorum sensing activity in Escherichia coli harboring reporter plasmid LuxI-GFP assessed as reduction in 3-oxo-C6-HSL-induced GFP expression at 6.2 to 50 ug/ml measured every 15 mins for 14 hrs by fluorescence assay
[7] = Inhibition of quorum sensing system in Agrobacterium tumefaciens harboring traG-LacZ reporter fusion measured after 4 hrs by beta-galactosidase reporter gene assay
Pseudomonas aeruginosa [8] = assay: Inhibition of LasR-dependent quorum sensing activity in Pseudomonas aeruginosa harboring reporter plasmid lasB-GFP assessed as reduction in GFP expression at >125 ug/ml measured every 15 mins for 14 hrs by fluorescence assay
In short: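 P. aeruginosa lasB-gfp monitor: 16 h overnight culture (37 °C, 180 rpm) diluted to OD450 0.1 in BT minimal medium plus 10% A10, 0.5% glucose, 0.5% Casamino Acids. No signal molecule added. GFP at ex 485/em 535 nm with growth, every 15 min over 14 h at 34 °C. Triplicate, 2-fold dilutions from 1000 μg/ml.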

Pseudomonas aeruginosa [9] = assay: Growth inhibition of Pseudomonas aeruginosa at >125 ug/ml

Row | Structure (SMILES) | inhibition (Saccharomyces cerevisiae) | inhibition (Pseudomonas aeruginosa [1]) | inhibition [2] | growth inhibition (GI) (Escherichia coli [3]) | inhibition (Escherichia coli [4]) | IC50 [5] [µg/mL] | inhibition (Escherichia coli [6]) | IC50 [7] [µM] | inhibition (Pseudomonas aeruginosa [8]) | growth inhibition (GI) (Pseudomonas aeruginosa [9])
1 | CCOC(=O)c1ccc(-c2ccc(C)cc2)cn1 | inactive | inactive | inactive |  |  |  |  |  |  | 
2 | CCOC(=O)c1ccc(-c2cccc3ccccc23)cn1 | inactive | inactive | inactive |  |  |  |  |  |  | 
3 | O=C(O)c1ccc(Cc2ccccc2)cn1 | inactive | inactive | inactive |  |  |  |  |  |  | 
4 | COC(=O)c1ccc(-c2ccnc3cc(OC)ccc23)cn1 | inactive | inactive | inactive |  |  |  |  |  |  | 
5 | O=C(O)c1ccc(-c2ccco2)cn1 | inactive | inactive | inactive | Toxic | Active |  |  |  |  | 
6 | C=CCSS/C=C\C[S+]([O-])CC=C (stereo unspecified) [(Z)-Ajoene] |  |  |  |  |  | 4 (≈ 17.1 µM) |  |  |  | 
7 | COC(=O)c1ccc(OCC2CC2)cn1 | inactive | inactive | inactive | Non-Toxic |  | 14 (≈ 67.6 µM) |  |  |  | 
8 | Cc1cc(-c2ccc(C(=O)O)nc2)c2ccccc2n1 | inactive | inactive | inactive | Non-Toxic | inactive |  |  |  |  | 
9 | COC(=O)c1ccc(-c2ccnc3ccccc23)cn1 | inactive | inactive | inactive | Non-Toxic | inactive |  |  |  |  | 
10 | COC(=O)c1ccc(-c2ccc(C)s2)cn1 | inactive | inactive | inactive |  |  |  |  |  |  | 
11 | CCOC(=O)c1ccc(CSCC)cn1 | inactive | inactive | inactive |  |  |  |  |  |  | 
12 | COC(=O)c1ccc(-c2ccnc3ccc(OC)cc23)cn1 | inactive | inactive | inactive |  |  |  |  |  |  | 
13 | CCCOc1ccc(C(=O)O)nc1 | inactive | inactive | inactive | Toxic | Active |  |  |  |  | 
14 | Cc1ccc(-c2ccc(C(=O)O)nc2)cc1 | inactive | inactive | inactive |  |  |  |  |  |  | 
15 | CCCCc1ccc(C(=O)OCC)nc1 | inactive | inactive | inactive | Non-Toxic |  | 55 (≈ 265 µM) | Active |  |  | 
16 | COC(=O)c1ccc(OCC(=O)Nc2ccccc2)cn1 | inactive | inactive | inactive | Non-Toxic |  | 64 (≈ 224 µM) |  |  |  | 
17 | O=C(O)c1ccc(Br)cn1 | inactive | inactive | inactive |  |  |  |  |  |  | 
18 | Cc1ccc(-c2ccc(C(=O)O)nc2)s1 | inactive | inactive | inactive |  |  |  |  |  |  | 
19 | COC(=O)c1ccc(-c2cccc(OC)n2)cn1 | inactive | inactive | inactive | Non-Toxic |  | 95 (≈ 389 µM) |  |  |  | 
20 | COC(=O)c1ccc(-c2cc(C)nc3ccccc23)cn1 | inactive | inactive | inactive |  |  |  |  |  |  | 
21 | COC(=O)c1ccc(-c2nccs2)cn1 | inactive | inactive | inactive |  |  |  |  |  |  | 

Row | Structure (SMILES) | inhibition (Saccharomyces cerevisiae) | inhibition (Pseudomonas aeruginosa [1]) | inhibition [2] | growth inhibition (GI) (Escherichia coli [3]) | inhibition (Escherichia coli [4]) | IC50 [5] [µg/mL] | inhibition (Escherichia coli [6]) | IC50 [7] [µM] | inhibition (Pseudomonas aeruginosa [8]) | growth inhibition (GI) (Pseudomonas aeruginosa [9])
22 | O=C(COc1ccc(C(=O)O)nc1)Nc1ccccc1 | inactive | inactive | inactive | Non-Toxic | inactive |  |  |  |  | 
23 | O=[N+]([O-])c1cc[n+]([O-])cc1 |  |  |  |  |  |  |  | 171 |  | 
24 | CCCOc1ccc(C(=O)OC)nc1 | inactive | inactive | inactive | Non-Toxic |  |  |  |  |  | 
25 | COC(=O)c1ccc(Cc2ccccc2)cn1 | inactive | inactive | inactive |  |  |  |  |  |  | 
26 | O=C(O)c1ccc(-c2ccccc2)cn1 | inactive | inactive | inactive |  |  |  |  |  |  | 
27 | CCOC(=O)c1ccc(Br)cn1 | inactive | inactive | inactive |  |  |  |  |  |  | 
28 | O=C(O)COc1ccc(C(=O)O)nc1 | inactive | inactive | inactive |  | inactive |  |  |  |  | 
29 | COc1ccc2c(-c3ccc(C(=O)O)nc3)ccnc2c1 | inactive | inactive | inactive |  |  |  |  |  |  | 
30 | O=C(O)c1ccc(-c2cccc3ccccc23)cn1 | inactive | inactive | inactive |  |  |  |  |  |  | 
31 | COc1cccc(-c2ccc(C(=O)O)nc2)n1 | inactive | inactive | inactive |  |  |  |  |  |  | 
32 | O=C(O)c1ccc(-c2nccs2)cn1 | inactive | inactive | inactive | Non-Toxic | inactive |  |  |  |  | 
33 | COC(=O)c1ccc(Br)cn1 | inactive | inactive | inactive |  | inactive |  |  |  | Active | Non-Toxic
34 | COC(=O)c1ccc(-c2ccco2)cn1 | inactive | inactive | inactive |  |  |  |  |  |  | 
35 | COc1ccc2nccc(-c3ccc(C(=O)O)nc3)c2c1 | inactive | inactive | inactive | Non-Toxic | inactive |  |  |  |  | 
36 | CCOC(=O)c1ccc(-c2ccccc2)cn1 | inactive | inactive | inactive | Non-Toxic |  | 12 (≈ 52.8 µM) |  |  |  | 
37 | Cn1cc2ccc(-c3ccc(C(=O)O)nc3)cc2n1 | inactive | inactive | inactive |  |  |  |  |  |  | 
38 | O=C(O)c1ccc(-c2ccnc3ccccc23)cn1 | inactive | inactive | inactive |  |  |  |  |  |  | 
39 | CCCNC(=O)c1ccc(NCCC)cn1 | inactive | inactive | inactive |  |  |  |  |  |  | 
40 | O=C(O)c1ccc(OCC2CC2)cn1 | inactive | inactive | inactive | Toxic | Active |  |  |  |  | 
41 | COC(=O)c1ccc(-c2ccc3cn(C)nc3c2)cn1 | inactive | inactive | inactive |  |  |  |  |  |  | 
